Common to all, as to format: functional
Holding throughout (conditions): read-out: DIZ

Experiment [1] relates to Aspergillus fumigatus. Put plainly: Antimicrobial activity against Aspergillus fumigatus RCMB 002008 at 1 mg/ml by agar diffusion technique. Put shortly: (§1)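 Agar well diffusion. Test compounds and reference standard drugs were diluted to 5.0, 2.5 and 1.0 mg/mL and applied to 0.6 cm wells. Inhibition zone beyond the control was scored as 0 (no inhibition), + (0.1–0.5 cm), ++ (0.6–1.0 cm) or +++ (1.0–1.5 cm).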

The test system of experiment [2] is Aspergillus fumigatus. Put plainly: Antimicrobial activity against Aspergillus fumigatus RCMB 002008 at 2.5 mg/ml by agar diffusion technique. Put shortly: as §1
The subject of experiment [3] is Aspergillus fumigatus. The experiment is described as follows: Antimicrobial activity against Aspergillus fumigatus RCMB 002008 at 5 mg/ml by agar diffusion technique. The method, boiled down:
as §1

In experiment [4] the test system is Penicillium italicum. Put plainly: Antimicrobial activity against Penicillium italicum RCMB 001018 at 1 mg/ml by agar diffusion technique. The method, boiled down:
as §1

The test system of experiment [5] is Penicillium italicum. The experiment is described as follows: Antimicrobial activity against Penicillium italicum RCMB 001018 at 2.5 mg/ml by agar diffusion technique. Put shortly: as §1
Experiment [6] relates to Penicillium italicum. Put plainly: Antimicrobial activity against Penicillium italicum RCMB 001018 at 5 mg/ml by agar diffusion technique. Put shortly:
as §1

The test system of experiment [7] is Syncephalastrum racemosum. The experiment is described as follows: Antimicrobial activity against Syncephalastrum racemosum RCMB 016001 at 1 mg/ml by agar diffusion technique. Put shortly:
as §1

Experiment [8] concerns Syncephalastrum racemosum. Put plainly: Antimicrobial activity against Syncephalastrum racemosum RCMB 016001 at 2.5 mg/ml by agar diffusion technique. The method, boiled down:
as §1

Experiment [9] has as its system Syncephalastrum racemosum. Put plainly: Antimicrobial activity against Syncephalastrum racemosum RCMB 016001 at 5 mg/ml by agar diffusion technique. Put shortly:
as §1

For experiment [10], the system named is Candida albicans. The experiment is described as follows: Antimicrobial activity against Candida albicans RCMB 005003 at 1 mg/ml by agar diffusion technique. The method, boiled down: as §1
The test system of experiment [11] is Candida albicans. Put plainly: Antimicrobial activity against Candida albicans RCMB 005003 at 2.5 mg/ml by agar diffusion technique. The method, boiled down: as §1
The subject of experiment [12] is Candida albicans. The experiment is described as follows: Antimicrobial activity against Candida albicans RCMB 005003 at 5 mg/ml by agar diffusion technique. The method, boiled down: as §1
Experiment [13] concerns Staphylococcus aureus. The experiment is described as follows: Antimicrobial activity against Staphylococcus aureus RCMB 106001 at 1 mg/ml by agar diffusion technique. Put shortly:
as §1

For experiment [14], the system named is Staphylococcus aureus. Put plainly: Antimicrobial activity against Staphylococcus aureus RCMB 106001 at 2.5 mg/ml by agar diffusion technique. Put shortly:
as §1

In experiment [15] the test system is Staphylococcus aureus. The experiment is described as follows: Antimicrobial activity against Staphylococcus aureus RCMB 106001 at 5 mg/ml by agar diffusion technique. The method, boiled down:
as §1

Experiment [16] relates to Pseudomonas aeruginosa. The experiment is described as follows: Antimicrobial activity against Pseudomonas aeruginosa RCMB 102002 at 1 mg/ml by agar diffusion technique. The method, boiled down:
as §1

Experiment [17] deals with Pseudomonas aeruginosa. Put plainly: Antimicrobial activity against Pseudomonas aeruginosa RCMB 102002 at 2.5 mg/ml by agar diffusion technique. Put shortly:
as §1

Experiment [18] relates to Pseudomonas aeruginosa. The experiment is described as follows: Antimicrobial activity against Pseudomonas aeruginosa RCMB 102002 at 5 mg/ml by agar diffusion technique. The method, boiled down: as §1
Experiment [19] has as its system Bacillus subtilis. Put plainly: Antimicrobial activity against Bacillus subtilis RCMB 101001 at 1 mg/ml by agar diffusion technique. The method, boiled down: as §1
Experiment [20] deals with Bacillus subtilis. Put plainly: Antimicrobial activity against Bacillus subtilis RCMB 101001 at 2.5 mg/ml by agar diffusion technique. Put shortly: as §1
Experiment [21] has as its system Bacillus subtilis. The experiment is described as follows: Antimicrobial activity against Bacillus subtilis RCMB 101001 at 5 mg/ml by agar diffusion technique. Put shortly:
as §1

Experiment [22] has as its system Escherichia coli. Put plainly: Antimicrobial activity against Escherichia coli RCMB 103001 at 1 mg/ml by agar diffusion technique. The method, boiled down: as §1
The test system of experiment [23] is Escherichia coli. Put plainly: Antimicrobial activity against Escherichia coli RCMB 103001 at 2.5 mg/ml by agar diffusion technique. The method, boiled down:
as §1

The test system of experiment [24] is Escherichia coli. The experiment is described as follows: Antimicrobial activity against Escherichia coli RCMB 103001 at 5 mg/ml by agar diffusion technique. The method, boiled down: as §1

Regarding `S=c1[nH]nc(-c2cccnc2)n1/N=C\c1ccccc1OCCOCCOc1ccccc1/C=N\n1c(-c2cccnc2)n[nH]c1=S`, the zone of inhibition at 1000 µg/mL in the experiment with Aspergillus fumigatus [1] is 0 mm; in the experiment with Penicillium italicum [4] it was 1 mm; in experiment [7], 0 mm; in the experiment on Candida albicans [10] it was 0 mm; with Staphylococcus aureus [13], 0 mm; with Pseudomonas aeruginosa [16], 0 mm. For the same compound, the zone of inhibition at 1000 µg/mL with Bacillus subtilis [19] worked out at 1 mm; in the experiment with Escherichia coli [22], 0 mm. For the same compound, the zone of inhibition at 2500 µg/mL in the experiment with Aspergillus fumigatus [2] turned out to be 1 mm; in the experiment on Penicillium italicum [5], 1 mm; in experiment [8], 0 mm; in the experiment on Candida albicans [11], 0 mm; with Staphylococcus aureus [14] it was 0 mm; with Pseudomonas aeruginosa [17], 0 mm. Moreover, the zone of inhibition at 2500 µg/mL came out at 1 mm in the experiment with Bacillus subtilis [20] and 0 mm in the experiment with Escherichia coli [23]. For the same compound, the zone of inhibition at 5000 µg/mL with Aspergillus fumigatus [3] was 1 mm; in the experiment on Penicillium italicum [6] it was 1 mm; in [9] it was 1 mm; in the experiment on Candida albicans [12] it was 0 mm; in the experiment on Staphylococcus aureus [15], 0 mm; with Pseudomonas aeruginosa [18], 0 mm. Besides, the zone of inhibition at 5000 µg/mL with Bacillus subtilis [21] amounted to 1 mm; in the experiment with Escherichia coli [24], 0 mm.

For the compound `S=c1[nH]nc(-c2cccnc2)n1/N=C\c1ccccc1OCCOCCOCCOc1ccccc1/C=N\n1c(-c2cccnc2)n[nH]c1=S`, the zone of inhibition at 1000 µg/mL came to 0 mm with Aspergillus fumigatus [1]; 1 mm with Penicillium italicum [4]; 0 mm in experiment [7]; 0 mm in the experiment on Candida albicans [10]; 0 mm in the experiment on Staphylococcus aureus [13]; 0 mm in the experiment with Pseudomonas aeruginosa [16]. The zone of inhibition at 1000 µg/mL in the experiment on Bacillus subtilis [19] and in the experiment with Escherichia coli [22] was 0 mm throughout. Besides, the zone of inhibition at 2500 µg/mL in the experiment with Aspergillus fumigatus [2] was 0 mm; in the experiment with Penicillium italicum [5], 1 mm; in [8], 0 mm; in the experiment on Candida albicans [11] it was 0 mm; in the experiment on Staphylococcus aureus [14] it was 0 mm; with Pseudomonas aeruginosa [17] it was 0 mm. Further, the zone of inhibition at 2500 µg/mL in the experiment on Bacillus subtilis [20] and in the experiment on Escherichia coli [23] was 0 mm each time. The zone of inhibition at 5000 µg/mL in the experiment with Aspergillus fumigatus [3] is 0 mm; in the experiment with Penicillium italicum [6] it was 6 mm; in [9], 0 mm; with Candida albicans [12] it was 1 mm; in the experiment with Staphylococcus aureus [15] it was 1 mm; in the experiment with Pseudomonas aeruginosa [18] it was 0 mm. The zone of inhibition at 5000 µg/mL with Bacillus subtilis [21] and in the experiment on Escherichia coli [24] was 0 mm each time.

With `Nn1c(SCCSc2nnc(-c3cccnc3)n2N)nnc1-c1cccnc1`, the zone of inhibition at 1000 µg/mL in the experiment on Aspergillus fumigatus [1] is 0 mm; with Penicillium italicum [4], 0 mm; in experiment [7], 0 mm; in the experiment on Candida albicans [10] it was 1 mm; in the experiment on Staphylococcus aureus [13], 0 mm; with Pseudomonas aeruginosa [16], 0 mm. The zone of inhibition at 1000 µg/mL with Bacillus subtilis [19] and in the experiment with Escherichia coli [22] was 0 mm in each case. Besides, the zone of inhibition at 2500 µg/mL in the experiment with Aspergillus fumigatus [2] worked out at 0 mm; in the experiment with Penicillium italicum [5] it was 1 mm; in experiment [8], 0 mm; with Candida albicans [11] it was 1 mm; with Staphylococcus aureus [14], 0 mm; with Pseudomonas aeruginosa [17], 0 mm. For the same compound, the zone of inhibition at 2500 µg/mL in the experiment on Bacillus subtilis [20] and in the experiment on Escherichia coli [23] was 0 mm in each case. The zone of inhibition at 5000 µg/mL in the experiment on Aspergillus fumigatus [3] turned out to be 0 mm; in the experiment with Penicillium italicum [6], 1 mm; in [9], 0 mm; with Candida albicans [12], 1 mm; in the experiment with Staphylococcus aureus [15] it was 1 mm; with Pseudomonas aeruginosa [18], 0 mm. For the same compound, the zone of inhibition at 5000 µg/mL in the experiment on Bacillus subtilis [21] turned out to be 0 mm; in the experiment on Escherichia coli [24], 1 mm.

These data come from ChEMBL document CHEMBL1629465, “Efficient synthesis of novel 1,2,4-triazole fused acyclic and 21-28 membered macrocyclic and/or lariat macrocyclic oxaazathia crown compounds with potential antimicrobial activity” (2010).
